Rows were chosen to be rich in hits. Some 1.2% of all compounds tested hit in one or more screens of this group.
procasp3 activ: procaspase-3 (human) activation; P42574; recombinant procaspase-3 D3A, Ac-DEVD-pNA absorbance 405 nm; 330,000 compounds, 0.11% hits; activation, % at 8.5 µM;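 active means activation above the mean of all tested compounds plus 3 SD, cut at about 21% in these data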
Target sequence (P42574 whole entry D9A/D28A/D175A): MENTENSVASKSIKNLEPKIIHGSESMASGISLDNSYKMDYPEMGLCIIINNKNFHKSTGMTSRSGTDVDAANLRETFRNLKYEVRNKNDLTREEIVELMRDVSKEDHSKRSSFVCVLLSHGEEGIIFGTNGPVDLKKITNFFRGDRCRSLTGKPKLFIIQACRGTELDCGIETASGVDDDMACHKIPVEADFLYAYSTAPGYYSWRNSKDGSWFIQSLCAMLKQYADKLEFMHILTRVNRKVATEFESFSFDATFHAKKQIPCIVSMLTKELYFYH
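Compound: 8.5 µM single point, 0.8% DMSO / Material: Autoprocessing-dead procaspase-3 D3A mutant enzyme / Timing: 1 h preincubation plus 2 h reaction at 25 °C / Medium: Zinc-free HEPES/NaCl buffer with 0.01% Triton X-100 at pH 7.4 / Technique: 405 nm absorbance of p-nitroaniline, reads at 0 and 120 min / Repeats: one well per compound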
GAA850 FXN act: increases GAA850 frataxin promoter reporter activity; HEK293 lucGAA850 FXN promoter luciferase reporter, 24 h; percent of 10 µM SAHA response; activation, % at 6 µM; 360,000 compounds, 0.56% hits; AID 540364;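 active means activation above the average of all compounds screened plus 3 SD, cutoff fixed separately per campaign, cut at about 7.5% in these data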
Hep lipid drop: hepatic lipid droplet formation modulation. AML12 mouse hepatocytes, oleate lipid droplets, BODIPY imaging. inhibition, % at 6.5 µM. 240,000 compounds, 0.4% hits. AID 1656;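 active means lipid droplet intensity inhibited by at least 50%, with more than 500 cells counted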
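Material – AML12 mouse liver cells · Also added – oleate loading, 100 µM · Compound dosing – 6.5 µM single-point dosing · Times – overnight treatment with compound plus oleate · Measured by – fluorescence imaging, 20x objective, two fields per well · Read-out – percent inhibition of filter-corrected integrated lipid droplet intensity per well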
p-CIP stab down: lowers stability of the mouse p/CIP coactivator protein | Q05BA5 | F442A p/CIP-EGFP cells, EGFP fluorescence, 16 h | decrease of EGFP signal, % at 10 µM | 290,000 compounds, 0.01% hits;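 active means EGFP signal decrease of at least 30% at 10 µM or well 3 SD below plate mean, unless failing retest; inactive means the rest, including hits failing retest or dose response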
proCasp7 act: counter-screen for procaspase-3 activators: activators of human procaspase-7; P55210; recombinant procaspase-7, Ac-DEVD-pNA absorbance 405 nm; D23A/D198A/D206A triple mutant, cannot self-cleave; scale: DMSO 0, 5 µM enzyme 100; activation, % at 8.5 µM; 330,000 compounds, 0.093% hits;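 active means percent activation above the screen-wide mean plus 3 SD, cut at about 25% in these data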
Target sequence (P55210 whole entry D23A/D198A/D206A): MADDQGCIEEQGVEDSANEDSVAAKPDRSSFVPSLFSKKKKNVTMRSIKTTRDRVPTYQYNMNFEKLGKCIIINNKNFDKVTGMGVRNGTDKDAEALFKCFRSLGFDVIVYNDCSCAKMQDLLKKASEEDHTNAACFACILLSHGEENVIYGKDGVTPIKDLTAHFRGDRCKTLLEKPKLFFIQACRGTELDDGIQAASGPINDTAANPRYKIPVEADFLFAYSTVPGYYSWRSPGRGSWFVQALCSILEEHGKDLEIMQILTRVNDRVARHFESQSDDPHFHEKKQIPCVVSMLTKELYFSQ
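Test system: Procaspase-7 triple mutant (PC-7 D3A). Also added: Ac-DEVD-pNA substrate, 400 µM as added. Schedule: 1 h enzyme–compound preincubation and 2 h substrate reaction, both 25 °C. Signal: p-Nitroaniline absorbance at 405 nm, read at 0 and 120 min. Control set: low DMSO alone, high DMSO plus 5 µM PC-7.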
Rce1 inh: blocks yeast Ras-converting enzyme. calls only. 290,000 compounds, 0.27% hits. AID 2563. yeast membranes, quenched prenylated peptide cleavage fluorescence. Q03530;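 active means fall in fluorescence gain of 50% or more versus controls, with final raw signal at or below 3038400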
GAA30 FXN cntr: activates GAA30 frataxin promoter, counter-screen for GAA850 activators; activation, % at 6 µM; 1,900 compounds, 66% hits; shares compounds with GAA850 FXN act; HEK293 lucGAA30 FXN promoter luciferase, 24 h; DMSO = 0%, 5 µM ipriflavone = 100%;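 active means mean activation above the mean of solvent-only control wells plus 3 SD, cut at about 22% in these data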;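 further: counterscreen of GAA850 promoter hits where activity marks nonselective or luminescence artifacts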
GAA850 confirm: GAA850 FXN promoter activation confirmation | activation, % at 6 µM | 1,900 compounds, 86% hits | shares compounds with GAA850 FXN act | HEK293 lucGAA850 FXN promoter luciferase reporter, 24 h; 100% = activation by SAHA;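 active means mean activation above a set limit taken from the primary screen, cut at about 8% in these data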
Large screens that a line does not name were inactive (follow-up assays come after a bar, where shown).

CC(C)S(=O)(=O)NC(=O)C1(C)CCN1C(=O)Cc1ccccc1 (centres undefined)	none (no result: procasp3 activ, Hep lipid drop, p-CIP stab down, proCasp7 act, Rce1 inh)
COc1ccc(C)cc1NS(=O)(=O)c1ccc2c(c1)N(C)CCO2	none
Nc1ccc2c(c1)C(=NO)c1cc([N+](=O)[O-])ccc1-2	GAA850 FXN act 13 (no result: procasp3 activ, Hep lipid drop, p-CIP stab down, proCasp7 act, Rce1 inh) | GAA30 FXN cntr 79 | GAA850 confirm 35
CC1=NN(c2ccccc2)C(=O)C1N=Nc1ccccc1 (centres undefined)	none
Cn1c(/C=N/Nc2nc3ccccc3[nH]2)nc2ccccc21	GAA850 FXN act 8.5 | GAA30 FXN cntr inactive | GAA850 confirm inactive
CC(C)n1cnc2c(Nc3cccc(Cl)c3)nc(NCCCO)nc21	GAA850 FXN act 8.7 | GAA30 FXN cntr 53 | GAA850 confirm 15
Cn1c(O)c(N=NC(=O)c2ccco2)c2ccccc21	GAA850 FXN act 8.4 | GAA30 FXN cntr 144 | GAA850 confirm 38
O=C1C(NS(=O)(=O)c2ccc(Br)cc2)=C(N2CCCCC2)C(=O)c2ccccc21	none
COc1ccc(N2CCN(C(=O)CN3C(=O)NC(C)(C4CC4)C3=O)CC2)cc1 (centres undefined)	none (no result: Hep lipid drop, p-CIP stab down, Rce1 inh)
O=C1Nc2ccccc2Nc2ccc([N+](=O)[O-])cc21	GAA850 FXN act 8.3 | GAA30 FXN cntr 115 | GAA850 confirm 35
Cn1c(=O)c2c(n(C)c1=O)n(C)c(=O)n2C	none (no result: procasp3 activ, Hep lipid drop, p-CIP stab down, proCasp7 act, Rce1 inh)
Cc1ccc(NC(=O)CCc2nnc3ccc(N4CCOCC4)nn23)cc1C	GAA850 FXN act 13 | GAA30 FXN cntr inactive | GAA850 confirm inactive
C=CCOC(=O)C1=C(C)NC(SCC(=O)Nc2nccs2)=C(C#N)C1c1ccc(Cl)cc1 (centres undefined)	GAA850 FXN act 9.6 (no result: Hep lipid drop) | GAA30 FXN cntr inactive | GAA850 confirm 8.9
COc1ccc(-c2nc3c(Br)c(N)c(Br)cc3o2)cc1	none (no result: Rce1 inh)
COc1ccc(CNC(=O)CCS(=O)(=O)c2ccc3nc(C)sc3c2)cc1	none (no result: procasp3 activ, Hep lipid drop, p-CIP stab down, proCasp7 act, Rce1 inh)
Cc1c(N=O)c(-c2ccccc2)n(O)[n+]1[O-]	none (no result: procasp3 activ, Hep lipid drop, p-CIP stab down, proCasp7 act, Rce1 inh)
COc1ccc(-c2cn3ccccc3n2)cc1OC	GAA850 FXN act 7.9, Rce1 inh inconclusive (no result: Hep lipid drop) | GAA30 FXN cntr 146 | GAA850 confirm 44
O=C(C=Cc1ccccn1)c1ccccc1O	GAA850 FXN act 8.5 (no result: procasp3 activ, Hep lipid drop, p-CIP stab down, proCasp7 act, Rce1 inh) | GAA30 FXN cntr inactive | GAA850 confirm 26
COc1ccc(C(C)NC(=O)C2CCN(CCOc3ccc(Cl)cc3Cl)CC2)cc1OC (centres undefined)	none (no result: procasp3 activ, Hep lipid drop, p-CIP stab down, proCasp7 act, Rce1 inh)
CCOC(=O)CSc1nc(N)c(C#N)c(-c2ccc(OCC)cc2)c1C#N	GAA850 FXN act 13 (no result: Hep lipid drop) | GAA30 FXN cntr inactive | GAA850 confirm 9.1
Clc1ccc2c(NCc3cccs3)ncnc2c1	none (no result: Hep lipid drop)
O=C(O)c1ccc(N/N=C/c2cc3ccccc3nc2Cl)cc1	GAA850 FXN act 11 | GAA30 FXN cntr 120 | GAA850 confirm 47
CC(=O)c1c(C)[nH]c(C(=O)OC(C)C(=O)Nc2ccc(C)c(S(=O)(=O)N3CCOCC3)c2)c1C (centres undefined)	none (no result: Hep lipid drop, p-CIP stab down, Rce1 inh)
COC1=CC(C)C2CC3OC(O)CC4C(C)=C(OC)C(=O)C(C2(C)C1=O)C34C (centres undefined)	none (no result: procasp3 activ, Hep lipid drop, p-CIP stab down, proCasp7 act, Rce1 inh)
CC(C)N1CCC(C)(C(=O)Nc2ccc(Cl)c(Cl)c2)C1 (centres undefined)	none (no result: procasp3 activ, Hep lipid drop, p-CIP stab down, proCasp7 act, Rce1 inh)
Cc1nn(-c2nnc(NC3CCCCC3)nn2)c(C)c1Br	GAA850 FXN act 8.6 | GAA30 FXN cntr 124 | GAA850 confirm 40
CCOC(=O)Nc1ccc2c(COC(=O)C(NS(=O)(=O)c3ccc(Cl)cc3)C(C)O)cc(=O)oc2c1 (centres undefined)	none (no result: Hep lipid drop, p-CIP stab down, Rce1 inh)
CC(C)OC(=O)CSc1nc(N)c(C#N)cc1C#N	GAA850 FXN act 8.4 | GAA30 FXN cntr 64 | GAA850 confirm 29
CN(c1ccccc1)c1ccc(/C=C/[N+](=O)[O-])cc1	GAA850 FXN act 16 | GAA30 FXN cntr inactive | GAA850 confirm inactive
c1cc[n+](CCCC[n+]2ccccc2)cc1	none
Nc1ccc(Nc2nc(-c3cc4ccccc4oc3=O)cs2)cc1	GAA850 FXN act 9.0 (no result: Rce1 inh) | GAA30 FXN cntr 74 | GAA850 confirm 32

High-throughput results from PubChem.
